Test results reported in ChEMBL document CHEMBL1146962, “Design, synthesis, and biological evaluation of a scaffold for iGluR ligands based on the structure of (-)-dysiherbaine” (Bioorg Med Chem Lett, 2006).
The source made the active and inactive calls. No cut-off for these calls is given here.

Assays:
Format in all cases: functional
[1] = biological target: T1, Glutamate receptor ionotropic, kainate (Rattus norvegicus) (UniProt P22756+Q01812+P42260+P42264+Q63273); assay: Antagonist activity against rat KA receptor assessed by inhibition of kainate-induced membrane current at 100 uM; set-up: scale not given: the % may be the effect or the level left
Summary of the method: (§1)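 Oocytes injected with native rat cerebral cortex mRNA were used. Membrane currents induced by 100 μM kainate were recorded with the test agent present (analogs at 100 μM; CNQX reference at 1 μM). Residual current is reported as a percentage of the kainate control. N = 2-7 oocyte preparations.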

[2] = biological target: T2, Glutamate NMDA receptor (Rattus norvegicus) (UniProt P35439+Q00959+Q00960+Q00961+Q62645+Q8VHN2+Q9R1M7); assay: Agonist activity at rat NMDA receptor in presence of glycine assessed by generation of membrane current at 100 uM relative to control
Summary of the method: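 Rat cortex mRNA-injected oocytes. The analog (100 μM) was applied in the presence of 100 μM glycine. The elicited current is expressed relative to a positive control of 100 μM NMDA plus 100 μM glycine.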

[3] = biological target: T2, Glutamate NMDA receptor (Rattus norvegicus); assay: Antagonist activity against rat NMDA receptor assessed by inhibition of NMDA plus glycine-induced membrane current at 100 uM
Summary of the method: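 In rat cortex mRNA-injected oocytes, analogs (100 μM) were tested against currents evoked by 100 μM NMDA plus 100 μM glycine.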

[4] = biological target: T1, Glutamate receptor ionotropic, kainate (Rattus norvegicus); assay: Agonist activity at rat KA receptor assessed by generation of membrane current at 100 uM relative to control
[5] = biological target: T1, Glutamate receptor ionotropic, kainate (Rattus norvegicus); assay: Agonist activity at rat KA receptor assessed by generation of membrane current at 100 uM relative to control in presence of 10 uM cyclothiazide
Summary of the method: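 Oocytes were injected with rat cerebral cortex mRNA. Each analog at 100 μM was co-applied with 10 μM cyclothiazide (AMPA receptor desensitization inhibitor). Membrane current is given as a percentage of the 100 μM kainate control current, with and without cyclothiazide. N = 2-7 oocyte preparations.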

[6] = biological target: T1, Glutamate receptor ionotropic, kainate (Rattus norvegicus); assay: Antagonist activity against rat KA receptor assessed by inhibition of kainate-induced membrane current at 1 uM; set-up: scale not given: the % may be the effect or the level left; summary of the method: as §1

SMILES	Activity [1] [%]	Activity [2]	Activity [3]	Activity [4]	Activity [5] [%]	Activity [6] [%]
Cc1cccc2c1O[C@@](C[C@H](N)C(=O)O)(C(=O)O)C2	95	inactive	inactive	6%	13	–
N[C@@H](C[C@]1(C(=O)O)Cc2ccccc2O1)C(=O)O	55	inactive	inactive	inactive	–	–
N#Cc1cc2c(cc1[N+](=O)[O-])=NC(=O)C(=O)N=2	–	–	–	–	–	38

Next, values leading:

Activity [1] [%]	Activity [2]	Activity [3]	Activity [4]	Activity [5] [%]	Activity [6] [%]	SMILES
72	44%	inactive	inactive	–	–	Cc1ccc2c(c1)C[C@](C[C@H](N)C(=O)O)(C(=O)O)O2
100	–	inactive	inactive	–	–	N[C@@H](C[C@@]1(C(=O)O)Cc2ccccc2O1)C(=O)O
